Published values gathered from unrelated publications.
Lines come from different studies, so protocols differ.
REN: Renin (REN, Homo sapiens, UniProt P00797)
CDK4: Cyclin-dependent kinase 4 (CDK4, Homo sapiens, UniProt P11802)

SMILES | target | observed | mode | method | tested at | inhibition [%]
CN(C)C(=O)COC(=O)Cc1ccc(OC(=O)c2ccc(NC(=N)N)cc2)cc1 | REN | enzyme activity | inhibitor | – | 10 µM | 1
CCOC(=O)[C@H]1Cc2c(cc([N+](=O)[O-])cc2[N+](=O)[O-])[C@H](O)[C@]12C(=O)Nc1ccc(Cl)cc12 | CDK4 | cell-free assay | inhibitor | TR-FRET | 1 µM | 45.2
c1ccc(C(NCCNC(c2ccccc2)c2ccccc2)c2ccccc2)cc1 | REN | enzyme activity | inhibitor | – | 10 µM | 30
CCOC(=O)[C@H]1Cc2c(cc([N+](=O)[O-])cc2[N+](=O)[O-])[C@@H](O)[C@@]12C(=O)Nc1ccc(C)cc12 | CDK4 | cell-free assay | inhibitor | TR-FRET | 1 µM | 67.8
Cn1cc(-c2cc(F)cc(N3CCn4c(cc5c4CCCC5)C3=O)c2CO)cc(Nc2ccc(N3CCN(C4COC4)CC3)cn2)c1=O | Serine/threonine-protein kinase 3 (STK3, Homo sapiens, UniProt Q13188) | enzyme activity | inhibitor | – | 0.1 µM | 13
Clc1ccc2c(C3CCN(CCc4c[nH]c5ccccc45)CC3)c[nH]c2c1 | Amine oxidase [flavin-containing] A (Maoa, Rattus norvegicus, UniProt P21396) | ligand displacement | – | radioligand | 10 µM | 15
COCCCOc1cc(C[C@@H](C[C@H](N)[C@@H](O)C[C@H](C(=O)NCC(C)(C)C(N)=O)C(C)C)C(C)C)ccc1OC | REN | enzyme activity | inhibitor | – | 100 pM | 0
CCOC(=O)[C@H]1Cc2c(cc([N+](=O)[O-])cc2[N+](=O)[O-])[C@@H](O)[C@@]12C(=O)Nc1ccc(F)cc12 | CDK4 | cell-free assay | inhibitor | TR-FRET | 1 µM | 53.9
C#Cc1n[nH]c2c(-c3cn(C(C)c4ccccn4)c(=O)[nH]c3=O)cc(F)cc12 (stereo not shown) | Ephrin type-A receptor 5 (EPHA5, Homo sapiens, UniProt P54756) | enzyme activity | inhibitor | – | 1 µM | 4
CCOC(=O)c1ccc(OC(=O)CCCCCNC(=N)N)cc1 | REN | enzyme activity | inhibitor | – | 10 µM | 0
CCOC(=O)[C@H]1Cc2c(cc([N+](=O)[O-])cc2[N+](=O)[O-])[C@@H](O)[C@@]12C(=O)Nc1cccc(Br)c12 | CDK4 | cell-free assay | inhibitor | TR-FRET | 1 µM | 45.6
CC(C)C[C@H](NC(=O)[C@H](Cc1ccccc1)NC(=O)c1cnccn1)B(O)O | GZMA (Homo sapiens, UniProt P12544) | enzyme activity | inhibitor | – | 33 µM | 72.4
COc1cc(Nc2ncc(F)c(Nc3ccc4c(n3)NC(=O)C(C)(C)O4)n2)cc(OC)c1OC | Cyclin-G-associated kinase (GAK, Homo sapiens, UniProt O14976) | binding | – | – | 10 µM | 95
